The text below walks through data of ChEMBL document CHEMBL3797022, “New applications for known drugs: Human glycogen synthase kinase 3 inhibitors as modulators of Aspergillus fumigatus growth” (Eur J Med Chem, 2016).

For assay [1], the system named is Aspergillus nidulans. The experiment in a line: Anifungal activity against Aspergillus nidulans MAD4096 assessed as growth inhibition after 72 hrs by Neubauer chamber analysis. Format: functional, organism-based. Put shortly:
(§1)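 A. nidulans prototroph strains (wild type MAD4096; crzAΔ MAD4100) were point-inoculated with 10^3 conidia, counted by Neubauer chamber, onto 1 ml AMM. The medium contained inhibitor from a 50 mM DMSO stock added to the melted agar, with a matching DMSO control. Colonial growth was evaluated photographically after 72 h at 37°C.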

Assay [2] concerns the target Glycogen synthase kinase-3 beta (Homo sapiens, UniProt P49841). The experiment in a line: Inhibition of human recombinant GSK3beta expressed in Escherichia coli using GS-1 as substrate incubated for 20 mins by gamma[32P]ATP-based scintillation counting analysis.
Assay [3] concerns Aspergillus nidulans. The experiment in a line: Anifungal activity against Aspergillus nidulans MAD4100 deficient in crzA assessed as growth inhibition after 72 hrs by Neubauer chamber analysis. It counts as functional, organism-based. In a few lines: as §1
The test system of assay [4] is Aspergillus nidulans. The experiment in a line: Anifungal activity against Aspergillus nidulans MAD4096 assessed as growth inhibition at 50 uM after 72 hrs by Neubauer chamber analysis. It counts as functional, organism-based. In a few lines: as §1
Assay [5] relates to Aspergillus nidulans. The experiment in a line: Anifungal activity against Aspergillus nidulans MAD4097 deficient in sltA assessed as reduction in colonial diameter at 10 uM after 72 hrs by Neubauer chamber analysis. Format: functional. The note with it: MAD4097, 72 h. In a few lines:
(§2)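 A. nidulans sltA-deleted prototroph MAD4097, alongside wild-type MAD4096 and crzA-null MAD4100, tested on solid minimal medium (AMM) containing increasing inhibitor concentrations, added from DMSO stock (stock 50 mM); equal DMSO in control medium. 10^3 spores (Neubauer chamber count) centrally inoculated per well; 37°C for 72 h, colonies then photographed and colonial growth evaluated.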

The subject of assay [6] is Aspergillus fumigatus. Nature of the assay: Anifungal activity against Aspergillus fumigatus CM237 assessed as growth inhibition at 50 uM after 48 to 72 hrs by Neubauer chamber analysis. Format: functional, organism-based. In a few lines:
(§3)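 A. fumigatus wild-type prototroph conidia were used, 10^3 spores counted by Neubauer chamber and inoculated centrally onto 1 ml AMM. Inhibitors were dissolved in DMSO from 50 mM stocks and added to melted medium, with a DMSO-only control. Colonial growth was scored at 37°C after 48 and 72 h.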

The subject of assay [7] is Aspergillus fumigatus. The experiment in a line: Anifungal activity against Aspergillus fumigatus AF293 assessed as growth inhibition at 50 uM after 48 to 72 hrs by Neubauer chamber analysis. Format: functional. In a few lines: as §3
The subject of assay [8] is Aspergillus fumigatus. Nature of the assay: Anifungal activity against Aspergillus fumigatus CBS144 assessed as growth inhibition at 50 uM after 48 to 72 hrs by Neubauer chamber analysis. It counts as functional, organism-based. In a few lines:
as §3

The subject of assay [9] is Aspergillus nidulans. Nature of the assay: Anifungal activity against Aspergillus nidulans MAD4097 deficient in sltA assessed as reduction in colonial diameter at 50 uM after 72 hrs by Neubauer chamber analysis. It counts as functional, organism-based. In a few lines: as §2
The test system of assay [10] is Aspergillus fumigatus. The experiment in a line: Anifungal activity against Aspergillus fumigatus CM237 assessed as growth inhibition at 100 uM after 48 to 72 hrs by Neubauer chamber analysis. It counts as functional, organism-based. In a few lines: as §3
Assay [11] concerns Aspergillus fumigatus. The experiment in a line: Anifungal activity against Aspergillus fumigatus AF293 assessed as growth inhibition at 100 uM after 48 to 72 hrs by Neubauer chamber analysis. It counts as functional. In a few lines:
as §3

Assay [12] relates to Aspergillus fumigatus. Nature of the assay: Anifungal activity against Aspergillus fumigatus CBS144 assessed as growth inhibition at 100 uM after 48 to 72 hrs by Neubauer chamber analysis. Format: functional, organism-based. Put shortly:
as §3

Assay [13] has as its system Aspergillus nidulans. The experiment in a line: Anifungal activity against Aspergillus nidulans MAD4097 deficient in sltA assessed as growth inhibition after 72 hrs by Neubauer chamber analysis. It counts as functional, organism-based. Put shortly:
as §2

Assay [14] has as its system Aspergillus fumigatus. Nature of the assay: Anifungal activity against Aspergillus fumigatus CBS144 assessed as growth inhibition at 5 uM after 48 to 72 hrs by Neubauer chamber analysis. It counts as functional, organism-based. Put shortly: (§4)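 Wild-type prototroph A. fumigatus strains (CM237, AF293, CBS144) grown on solid minimal medium (AMM) with inhibitor added from DMSO stock (stock 50 mM); DMSO-only medium as control. 10^3 spores (counted by Neubauer chamber) centrally point-inoculated per well; incubated at 37°C, colonial growth scored after 48 and 72 h.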

Assay [15] has as its system Aspergillus fumigatus. Nature of the assay: Anifungal activity against Aspergillus fumigatus CM237 assessed as growth inhibition at 5 uM after 72 hrs by Neubauer chamber analysis. Format: functional, organism-based. In a few lines: as §4
For assay [16], the system named is Aspergillus fumigatus. Nature of the assay: Anifungal activity against Aspergillus fumigatus AF293 assessed as growth inhibition at 5 uM after 72 hrs by Neubauer chamber analysis. It counts as functional. Put shortly: as §4
Assay [17] relates to Aspergillus fumigatus. The experiment in a line: Anifungal activity against Aspergillus fumigatus CM237 assessed as growth inhibition at 5 uM after 48 hrs by Neubauer chamber analysis. Format: functional, organism-based. In a few lines:
as §4

For assay [18], the system named is Aspergillus fumigatus. Nature of the assay: Anifungal activity against Aspergillus fumigatus AF293 assessed as growth inhibition at 5 uM after 48 hrs by Neubauer chamber analysis. Format: functional. Put shortly: as §4

pIC50: −log10 of the molar value. Activity calls are given as the source filed them. The rule behind the calls is not given here.

The pIC50 is −log10 of the IC50, conventionally taken in molar units. Usually inhibition stands for the drop in the measured response relative to a control, in per cent.

Glycogen synthase kinase-3 beta, sequence (P49841 whole entry): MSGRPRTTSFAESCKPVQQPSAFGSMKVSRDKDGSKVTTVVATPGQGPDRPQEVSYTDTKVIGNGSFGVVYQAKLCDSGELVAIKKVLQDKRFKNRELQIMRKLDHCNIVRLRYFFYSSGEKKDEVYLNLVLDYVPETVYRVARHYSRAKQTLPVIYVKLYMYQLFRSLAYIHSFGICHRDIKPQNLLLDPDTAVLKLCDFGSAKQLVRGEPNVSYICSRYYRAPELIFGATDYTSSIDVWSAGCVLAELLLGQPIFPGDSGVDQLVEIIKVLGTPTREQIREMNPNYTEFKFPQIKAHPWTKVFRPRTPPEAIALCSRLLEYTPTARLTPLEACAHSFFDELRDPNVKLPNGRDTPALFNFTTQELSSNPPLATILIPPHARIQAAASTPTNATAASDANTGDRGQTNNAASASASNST

For `COc1ccc(CNC(=O)Nc2nc(C)c(C(C)=O)s2)cc1`, the “growth inhibition (GI)” value in [1] and in assay [3] was “inactive” each time. The pIC50 in assay [2] was 6.22.

For `Cn1sc(=O)n(Cc2ccccc2)c1=O`, the “growth inhibition (GI)” value in assay [3] was “inactive”. Moreover, the “growth inhibition (GI)” value in assay [4], in assay [6], in assay [7] and in [8] was “Active” in each case. For the same compound, the inhibition at 10 µM in [5] stood at 50%.

For `O=c1sn(-c2cccc3ccccc23)c(=O)n1Cc1ccccc1`, the “growth inhibition (GI)” value in [1], in [3], in assay [10], in [11] and in assay [12] was “inactive” throughout. The inhibition result in assay [9] is “Active”.

With `O=C(CCl)c1scc(Br)c1Br`, the “growth inhibition (GI)” value in [13], in [14], in assay [17] and in assay [18] was “Active” each time. Further, the “growth inhibition (GI)” value in [3], in [15] and in [16] was “inactive” each time.

In the case of `CCCCCCCCCCCC(=O)NNC(=O)c1c(O)c2ccccc2n(CC)c1=O`, the “growth inhibition (GI)” value in [1] and in assay [3] was “inactive” each time. The pIC50 in assay [2] was 5.55.
